Laboratory results as given in ChEMBL document CHEMBL1127496, “The structural basis of camptothecin interactions with human serum albumin: impact on drug stability” (J Med Chem, 1994).

Legend:
[1] = Excited-state lifetime value for free carboxylate form of compound in solution; assay type: ADME
In short: (§1)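 Phase-shift fluorescence lifetime, 30 MHz modulated excitation, no polarizers, long-pass emission filters. Measured on 20 μM lactone or carboxylate form in HSA-free PBS, pH 7.40 ± 0.05, 37 °C. Carboxylate made by mixing DMSO stock 1:1 with PBS pH 10.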

[2] = Half-life in PBS buffer solution in the presence of human serum albumin; assay type: ADME; settings: PBS buffer with human serum albumin
[3] = species on record: Homo sapiens; test: Excited-state lifetime value for lactone form of compound bound to human serum albumin; assay type: ADME
In short: (§2)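 Phase-shift lifetimes, 30 MHz modulation, no polarizers, long-pass emission filters, in PBS pH 7.4 at 37 °C. Drug 20 μM (lactone or carboxylate form) titrated with HSA. Lifetimes corrected for HSA background (τH 3.2 ns, fH weighting). Bound lifetime τB extrapolated to infinite HSA by nonlinear least-squares fit to τC = τB + b·exp(−c[HSA]). Triplicate runs.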

[4] = Excited-state lifetime value for free lactone form of compound in solution; assay type: ADME; in short: as §1
[5] = Half-life in PBS buffer solution in the absence of human serum albumin; assay type: ADME; settings: PBS buffer without human serum albumin
In short: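 Lactone hydrolysis at 1 μM drug in PBS pH 7.40 ± 0.05, 37 °C, with or without 290 μM HSA. Aliquots taken at mixing and every 5 min, diluted in water, then run on C18 reversed-phase HPLC with fluorescence detection of lactone and carboxylate. t1/2 from nonlinear least-squares fit of lactone decay. At least three independent kinetic runs.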

[6] = species on record: Homo sapiens; test: Excited-state lifetime value for carboxylate form of compound bound to human serum albumin; assay type: ADME; settings: in vitro; in short: as §2
[7] = target: T1, Albumin (Homo sapiens, UniProt P02768); test: Association constant for the binding of the lactone form to human serum albumin;(M aa)e-1
T1 sequence (P02768 whole entry): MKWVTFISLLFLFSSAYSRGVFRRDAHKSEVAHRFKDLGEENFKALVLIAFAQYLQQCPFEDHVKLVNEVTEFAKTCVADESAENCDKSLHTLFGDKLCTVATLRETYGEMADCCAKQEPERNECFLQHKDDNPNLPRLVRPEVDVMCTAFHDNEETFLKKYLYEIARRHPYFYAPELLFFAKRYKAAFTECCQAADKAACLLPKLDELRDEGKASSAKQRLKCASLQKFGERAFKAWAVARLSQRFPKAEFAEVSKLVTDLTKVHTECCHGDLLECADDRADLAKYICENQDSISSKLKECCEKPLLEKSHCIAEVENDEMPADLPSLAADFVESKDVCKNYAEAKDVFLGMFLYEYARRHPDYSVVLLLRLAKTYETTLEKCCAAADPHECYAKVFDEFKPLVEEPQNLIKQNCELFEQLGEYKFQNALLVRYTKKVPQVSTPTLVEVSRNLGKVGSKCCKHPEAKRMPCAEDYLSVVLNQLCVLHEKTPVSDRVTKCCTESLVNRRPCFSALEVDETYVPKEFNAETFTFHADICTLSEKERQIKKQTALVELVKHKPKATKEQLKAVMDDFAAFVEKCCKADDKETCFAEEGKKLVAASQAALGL
In short: (§3)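 Fluorescence lifetime titration in PBS, pH 7.40 ± 0.05, 37 °C. Total drug 20 μM, lactone or carboxylate form (carboxylate stock made by mixing DMSO stock 1:1 with PBS pH 10), titrated with varying HSA. Phase-shift lifetimes at 30 MHz modulation. Free fraction (τ − τB)/(τF − τB) plotted against log amino-acid residue concentration. K and n obtained by nonlinear least-squares fit to K = [Db]/([Df][aa]^n).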

[8] = target: T1, Albumin; test: Binding parameter of the lactone form to human serum albumin; n value; in short: as §3
[9] = target: T1, Albumin; test: Association constant for the binding of the carboxylate form to human serum albumin;(M aa)e-1; in short: as §3
[10] = target: T1, Albumin; test: Binding parameter of the carboxylate form to human serum albumin; n value; in short: as §3

SMILES | T free [1] [ns] | half-life [2] [min] | T bound [3] [ns] | T free [4] [ns] | half-life [5] [min] | T bound [6] [ns] | K [7] | Activity [8] | K [9] | Activity [10]
CCc1c2c(nc3ccc(C4CCN(C(=O)OC)CC4)cc13)-c1cc3c(c(=O)n1C2)COC(=O)C3(O)CC (stereo not drawn) | 4 | 29 | 3.7 | 3.7 | 25.6 | 4 | – | – | – | –
CCC1(O)C(=O)OCc2c1cc1n(c2=O)Cc2cc3cc4c(cc3nc2-1)OCO4 (stereo not drawn) | 2.4 | 20.7 | 1.3 | 2 | 31.7 | 1.3 | 10 1/Maa | 1.3 | 2200 1/Maa | 1.7
CCC1(O)C(=O)OCc2c1cc1n(c2=O)Cc2cc3c(Cl)c4c(cc3nc2-1)OCO4 (stereo not drawn) | 2.5 | 16.9 | 1.9 | 1.9 | 34.6 | 1.1 | – | – | 1200 1/Maa | 1.6
CCc1c2c(nc3ccc(O)cc13)-c1cc3c(c(=O)n1C2)COC(=O)[C@]3(O)CC [7-ETHYL-10-HYDROXYCAMPTOTHECIN] | – | – | – | – | 19.9 | – | – | – | – | –
CC[C@@]1(O)C(=O)OCc2c1cc1n(c2=O)Cc2cc3c(N)cccc3nc2-1 [9-AMINOCAMPTOTHECIN] | – | 23.4 | – | – | 17.9 | – | – | – | – | –
CC[C@@]1(O)C(=O)OCc2c1cc1n(c2=O)Cc2cc3ccccc3nc2-1 [CAMPTOTHECIN] | 4.3 | 12.5 | 2.7 | 4.2 | 23.8 | 1.3 | 30 1/Maa | 1.8 | 4700 1/Maa | 2.3
CC[C@@]1(O)C(=O)OCc2c1cc1n(c2=O)Cc2cc3cc(O)ccc3nc2-1 [HYDROXYCAMPTOTHECIN] | 4 | 21.1 | 5.4 | 4 | 22.1 | 5.5 | 130 1/Maa | 1.7 | 260 1/Maa | 1.7
CC[C@@]1(O)C(=O)OCc2c1cc1n(c2=O)Cc2cc3c(CN(C)C)c(O)ccc3nc2-1 [TOPOTECAN] | 6.1 | 28.9 | 6 | 6 | 22.8 | 6.1 | – | – | – | –
